Sampled rows, rich in hits. Any-hit rate of the full collection: about 2.6%.
HIV Env fusion: HIV envelope-mediated fusion inhibition | HeLa-JRFL Env/CEM21 cell fusion, luciferase | 360,000 tested, 1.1% active | AID 651610 | inhibition, % at 12.3 µM;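 active = mean replicate inhibition score of at least 50 and every replicate individually at or above 50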;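 also: 0% = plate neutral controls and 100% = maraviroc near 300 nM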
S100A4 inh HTS: inhibitors of human S100A4 binding to myosin IIA peptide; P26447; inhibition, % at 10.7 µM; 360,000 tested, 0.14% active; S100A4/TAMRA-MyoIIA peptide fluorescence polarization;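 active = mean inhibition of at least 70% across replicates, with every replicate also reaching that level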
Target sequence (P26447 whole entry, looked up): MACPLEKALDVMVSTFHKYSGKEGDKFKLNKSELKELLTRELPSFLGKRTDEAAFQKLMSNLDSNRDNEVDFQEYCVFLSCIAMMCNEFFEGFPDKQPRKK
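Compound dosing: one dose per compound; test system: human S100A4 monomer with TAMRA-labelled myosin IIA peptide; probe or stimulus: TAMRA-labelled myosin IIA heavy-chain peptide probe, 5 nM; medium: HEPES buffer with Ca2+, pH 7.2; schedule: 5 min incubation before reading; benchmarks: neutral control DMSO, positive control TFP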
rRNA inh HTS: selective bacterial rRNA inhibition in E. coli | 350,000 tested, 1.6% active | E. coli WT GFP vs humanized-ribosome RFP mutants, fluorescence, 24 h; stronger effect = lower value; DMSO median 0, no signal -100 | GFP signal change (wild-type ribosome), % (concentration not given with the values);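 active = significant combined selectivity score with lowered wild-type GFP, culture density cut under 30%, mutant RFP and density less affected; inactive = any of these conditions unmet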
FN deposit inh: fibronectin deposition inhibition; AH1F fibroblasts, Alexa488-fibronectin deposition fluorescence, overnight; inhibition, % at 12.6 µM; 350,000 tested, 0.086% active;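 active = mean inhibition across replicates of 30% or more, regardless of how many single replicates reach that level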;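 also: positive control wells lacked labelled fibronectin entirely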
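Test system: AH1F fibroblast monolayer depositing Alexa488-labelled fibronectin into matrix. Input: 10000 cells per well. Technique: fluorescence, ex 485 nm, em 525 nm. Buffer or medium: DMEM plus 2% serum, read in PBS. Timing: 1 h cell adhesion before compound, then overnight fibronectin incubation. Compound: single dose, pinned. Read-out basis: inhibition from reduced deposited-fibronectin fluorescence.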
miR122 inh: miR-122 inhibition in Huh7 cells; Huh7 miR-122 Renilla luciferase sensor, 48 h; neutral wells = 0, positive control = 100; activation (reporter increase), % at 12.5 µM; 340,000 tested, 0.3% active;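 active = mean replicate activation score at least 90 and every replicate individually at or above 90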;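 also: higher luciferase means less miR-122 activity so hits act as miR-122 inhibitors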
Vif imaging: inhibitors of HIV Vif; inhibition, % at 7.49 µM; 340,000 tested, 0.35% active; HEK293T cells, Vif self-association by quenched fluorescence, imaging, 24 h; in the data active = inhibition above about 50%, passing the limit was not always enough
* marks the source's active call; other numbers are inactive results; / = not tested or not shown; ! = a repeat was not active; [ ] = another dose, or the depositor's remark.

SMILES	HIV Env fusion	S100A4 inh HTS	rRNA inh HTS	FN deposit inh	miR122 inh	Vif imaging
C[C@@H]1CN([C@H](C)CO)C(=O)c2cccc(NS(=O)(=O)c3ccc(F)cc3)c2O[C@@H]1CN(C)Cc1ccc(C(F)(F)F)cc1	77*[16.7 µM]	-7	-1	/	3[16.7 µM]	/
C[C@H](CO)N1C[C@H](C)[C@@H](CN(C)Cc2cccc(C(=O)O)c2)Oc2ncc(C#C[C@@H](C)O)cc2C1=O	4[16.7 µM]	21	4	/	8[16.7 µM]	/
Cc1cc(C)c2cccc(N)c2n1	18	-15	-23*	-6	11	-2
O=C1N[C@H](Cc2ccccc2)COCc2cn(nn2)CC[C@@H]1Cc1ccc(Cl)cc1	/	/	-2	-1	/	/
N#Cc1cc([N+](=O)[O-])ccc1N1CCN(c2ccccc2O)CC1	-99	6	-24*	-8	/	7
CN(C)S(=O)(=O)c1ccc2c(c1)nc(CCC(=O)NCc1ccc(Cl)cc1)n2C	6	-5	-5	-16	11	3
CCc1ccc(-c2nc(CN3CCC(C(=O)NCCc4ccc(OC)c(OC)c4)CC3)c(C)o2)cc1	68*	/	/	8	-3	0
COc1ccc(Cl)cc1C(=O)CSc1nnnn1C1CCCC1	/	/	/	/	4	/
O=C(C[C@@H]1CC[C@H](NC(=O)Nc2ccc(C(F)(F)F)cc2)[C@H](CO)O1)NCc1ccccn1	25[16.7 µM]	7	0	/	/	/
CO[C@H]1CN(C)C(=O)c2cc(NC(=O)c3ccno3)ccc2OC[C@@H](C)NC[C@H]1C	-3[16.7 µM]	-35	4	5	-12[16.7 µM]	/
CC1=NN(C(N)=S)C(=O)C1N=Nc1c(Cl)cc([N+](=O)[O-])cc1Cl (stereo unspecified)	-20	-3	-26*	-10	-7	-3
O=C(c1cc2cc(F)ccc2[nH]1)N1CCN(Cc2ccc3c(c2)OCO3)CC1	9	-5	-40*	10	11	6
CO[C@@H]1CN(C)C(=O)c2ccc(NC(=O)C3CCC3)cc2OC[C@H](C)N(C(=O)NC(C)C)C[C@@H]1C	-16[16.7 µM]	18	-1	-2	1[16.7 µM]	/
Cc1ccc(-c2nc3ccc(NS(=O)(=O)c4ccccc4)cc3[nH]2)o1	/	-2	-32*	/	2	-4
CO[C@@H]1CN(C)C(=O)c2ccc(NC(=O)C3CCOCC3)cc2OC[C@H](C)N(Cc2nccs2)C[C@H]1C	-9[16.7 µM]	/	1	6	/	/
CC(C)NC(=O)Nc1ccc2c(c1)CC(=O)N([C@H](C)CO)C[C@H](C)[C@H](CN(C)Cc1ccc(C(=O)Nc3ccccc3N)cc1)O2	-76[16.7 µM]	4	-1	/	114*[16.7 µM]	/
CCN1CCCC1CNS(=O)(=O)c1ccc(F)c(Cl)c1 (stereo unspecified)	-3	0	8	-5	/	51*
C/C=C/c1ccc([C@H]2[C@@H](CO)N(C(=O)Nc3ccccc3F)[C@H]2C#N)cc1	12[16.7 µM]	89*	-3	10	/	/
CCC(=O)N(C)C[C@H]1Oc2cc(C#CCN(C)C)ccc2S(=O)(=O)N([C@@H](C)CO)C[C@@H]1C	-2[16.7 µM]	-1	1	-12	2[16.7 µM]	/
CCCc1cc(=O)oc2cc(OCc3cc(OC)c(OC)c(OC)c3)c(Cl)cc12	-2	/	/	2	2	106*
COc1ccccc1OCCNC(=O)c1ccc(S(=O)(=O)N(C)C)cc1	/	-3	-18*	/	-7	/
C[C@H](CO)N1C[C@H](C)[C@@H](CN(C)Cc2ccc(Cl)c(Cl)c2)Oc2c(NS(=O)(=O)c3ccccc3)cccc2C1=O	33[16.7 µM]	-24	-2	/	106*![16.7 µM]	/
Nc1nc(N)nc(-c2ccc([N+](=O)[O-])o2)n1	/	10	-5.3*	-2	-7	11
CCN1[C@@H]2c3ccc(C4=CCCC4)c(=O)n3C[C@H]1[C@H](CO)[C@H]2C(=O)NCc1ccccn1	/	22	5	/	-2[16.7 µM]	/
Cn1c(=O)cc2c3c(c(N4CCCCC4)ccc31)C(=O)c1ccccc1-2	0	103*	1	1	-4	-11
SMILES	HIV Env fusion	S100A4 inh HTS	rRNA inh HTS	FN deposit inh	miR122 inh	Vif imaging
COc1cc2cc(C(=O)N3CCN(Cc4ccc5c(c4)OCO5)CC3)[nH]c2cc1OC	-11	-1	-4	-8	-9	-3
C[C@H](CO)N1C[C@H](C)[C@H](CN(C)Cc2ccc(C(=O)Nc3ccccc3N)cc2)Oc2ccc(NS(=O)(=O)c3cccs3)cc2CC1=O	-86[16.7 µM]	-41	-8	/	104*[16.7 µM]	/
COc1ccc(C(=O)Nc2nc3ccccc3[nH]2)cc1	-29	2	4	7	-6	-1
CC(C)C#Cc1ccc([C@H]2[C@@H](CO)N3C(=O)CN(C(=O)Cc4cccnc4)C[C@H]23)cc1	/	/	2	/	/	/
O=C1C=C(NCc2ccc(Cl)c(Cl)c2)CC1	/	/	/	/	2	14
C/C=C/c1ccc2c(c1)O[C@@H](CN(C)C(=O)c1ccc(F)cc1)[C@H](C)CN([C@@H](C)CO)S2(=O)=O	-10[16.7 µM]	0	-8	-5	0[16.7 µM]	/
Nc1ncnc(N2CCc3ccccc32)c1[N+](=O)[O-]	67*	-20	16	2	-1	-2
Cc1ccc(NC(=O)OCCN2CCN(S(=O)(=O)c3ccc(C)cc3)CCC2=O)cc1	-23	3	-18	1	1	-10
C[C@@H]1CN([C@@H](C)CO)C(=O)c2cc(C#Cc3ccccn3)cnc2O[C@@H]1CN(C)CC1CCCC1	/	/	5	-15	-5[16.7 µM]	/
O=C(Cc1ccncc1)NCC[C@H]1CC[C@@H](NC(=O)Nc2ccc(Cl)cc2)[C@H](CO)O1	-6[16.7 µM]	16	3	/	/	/
COc1ccc(OC(F)(F)F)cc1CC1(C)C(=O)Nc2cccc(Cl)c21 (stereo unspecified)	83*	24	-9	-7	2	-11
COc1ccc(CN(C)C[C@@H]2OCCCC[C@H](C)Oc3ccc(NC(=O)NC4CCCCC4)cc3C(=O)N([C@H](C)CO)C[C@@H]2C)cc1	-26[16.7 µM]	-10	-4	-2	9[16.7 µM]	/
CC[C@@]1(C(=O)OC)N[C@H](CN(C)C(=O)c2ccccc2)[C@@H]2C(=O)N(Cc3ccccc3)C(=O)[C@@H]21	41	-39	5	5	/	4
Cc1ccc(OCC(=O)Nc2ccc3c(c2)nc(CCN2CCN(c4ccccn4)CC2)n3C)cc1	61*	-2	1	7	-6	-17
CNC(=S)N1N=C(c2cccs2)CC1c1ccc(OC)cc1 (stereo unspecified)	-10	-1	-21*	4	14	-2
CC(C)C(=O)Nc1ccc2c(c1)C(=O)N(C)[C@@H]1CC[C@@H](CC(=O)NC3CCCC3)O[C@@H]1CO2	/	/	3	15	-22[16.7 µM]	/
O=C(NCc1ccc(S(=O)(=O)Nc2ccccc2Cl)s1)c1ccccc1	4	-9	-32*	0	9	2

Compound activity as filed in PubChem.
